The target in data set [1] is T1, RmlC (Mycobacterium tuberculosis, UniProt P9WH11). Nature of the data set: 96-well RmlC/RmlD coupled assay, NADPH absorbance at 340 nm. It is filed as biochemical.
The target in data set [2] is T1, RmlC. Put plainly: Reversibility of inhibition. The format is biochemical. The following applies: 10 times IC50 pre-incubated 0 or 0.5 hr with 100x RmlC, diluted 100-fold. Summed up:
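Test compound incubated 0 or 0.5 hr at 25°C with concentrated RmlC in buffer, then diluted 100-fold. RmlD, TDP-KDX and NADPH were added, and activity was followed as the decrease in NADPH fluorescence (340/460 nm) over 200 min. Controls had no compound, or compound added only after dilution.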

Data set [3] concerns the target T1, RmlC. Nature of the data set: Mode of inhibition: TDP-KDX Km. The format is biochemical.
Data set [4] has as its target T1, RmlC. Nature of the data set: Time dependence of the onset of inhibition. The format is biochemical. The following applies: pre-incubation 0, 1, 2 or 3 hr. In outline:
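Test compound came from a 16-point 2-fold serial dilution (2.5 mM top stock) and was diluted in water. It was pre-incubated 0–3 hr with 2x RmlC, RmlD and NADPH in 83.5 mM MOPS. TDP-KDX was then added and NADPH fluorescence followed over 90 min. IC50 came from a 4-parameter logistic fit of percent activity.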

For data set [5], the system named is RmlC and RmlD. It is filed as biochemical, Mycobacterium tuberculosis. The following applies: read-out: IC50 of the known inhibitor TDP.
In data set [6] the target is RmlC and RmlD (Mycobacterium tuberculosis, UniProt P9WH09). The format is biochemical. The following applies: read-out: Km of NADPH; cofactor; TDP-KDX at 200 μM.
Data set [7] can be described thus: Cytotoxicity, CellTiter-Glo luminescence. The following applies: human, human aortic endothelial (HAE) cells. It is filed as cell-based. (Cellular ATP, detected with luciferase, serves as a proxy for viable cell number.)

T1 sequence (P9WH11 whole entry, looked up): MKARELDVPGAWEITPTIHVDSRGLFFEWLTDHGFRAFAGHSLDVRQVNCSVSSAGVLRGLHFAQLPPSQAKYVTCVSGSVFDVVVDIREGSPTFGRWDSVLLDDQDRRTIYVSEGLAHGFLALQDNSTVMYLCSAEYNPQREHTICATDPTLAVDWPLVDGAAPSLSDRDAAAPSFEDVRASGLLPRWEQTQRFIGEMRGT
Chain of RmlC and RmlD (Mycobacterium tuberculosis, UniProt P9WH09) (P9WH09 whole entry): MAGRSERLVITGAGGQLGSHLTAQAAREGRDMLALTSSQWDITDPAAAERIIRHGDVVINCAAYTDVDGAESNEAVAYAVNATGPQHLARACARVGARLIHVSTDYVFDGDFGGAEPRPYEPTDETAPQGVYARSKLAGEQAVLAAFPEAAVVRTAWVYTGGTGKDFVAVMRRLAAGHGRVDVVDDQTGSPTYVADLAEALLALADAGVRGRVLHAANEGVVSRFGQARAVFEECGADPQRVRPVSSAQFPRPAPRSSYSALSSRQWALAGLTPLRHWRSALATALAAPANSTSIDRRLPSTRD

On to `CCCn1c2ccccc2c2nnc(SCCCn3c(=O)[nH]c4ccccc43)nc21` [compound 77071], for which the “fold increase of IC50 relative to 77074” value at RmlC [1] amounted to 10 fold.
Take `CCn1c2ccccc2c2nnc(SCCCn3c(=O)[nH]c4ccccc43)nc21` [SID 7975595, 1-(3-(5-ethyl-5H-[1,2,4]triazino[5,6-b]indol-3-ylthio)propyl)-1H-benzo[d]imidazol-2(3H)-one]: at RmlC [2], the reversibility of inhibition entry is reported as “fully reversible inhibitor”. The affinity at RmlC [3] corresponds to a Ki of 100 nM. Moreover, the “affinity of inhibitor relative to TDP-KDX (Km versus Ki)” value on RmlC [3] (comparison of Km of TDP-KDX and Ki of inhibitor) is “approximately 2000 fold”. In addition, the mode of inhibition result on RmlC [3] (versus substrate TDP-KDX) is “classical competitive inhibitor”. The “change of IC50 with pre-incubation time (onset of inhibition)” value on RmlC [4] is on record as “No such decrease in IC50 was observed”.
Regarding `Cc1cn([C@H]2C[C@H](O)[C@@H](COP(=O)(O)OP(=O)(O)O)O2)c(=O)[nH]c1=O` [TDP, reference compound], the IC50 with RmlC and RmlD [5] came out at 340 µM.
As to `C=CCn1c2ccccc2c2nnc(SCn3c(=O)[nH]c4ccccc43)nc21` [SID 7972845], the “fold increase of IC50 relative to 77074” value at RmlC [1] amounted to 86 fold.
As to `O=c1[nH]c2ccccc2n1CCCSc1nnc2c3ccccc3n(Cc3ccccc3)c2n1` [compound 77070], the “fold increase of IC50 relative to SID 7975595 (R1 ethyl)” value at RmlC [1] is “approximately 15 fold”.
For the compound `NC(=O)C1=CN([C@@H]2O[C@H](COP(=O)(O)OP(=O)(O)OC[C@H]3O[C@@H](n4cnc5c(N)ncnc54)[C@H](OP(=O)(O)O)[C@@H]3O)[C@@H](O)[C@H]2O)C=CC1` [NADPH], on RmlC and RmlD [6], the Michaelis-Menten constant (Km) stood at 12 µM.
Turning to `COc1cccc2c1C(=O)c1c(O)c3c(c(O)c1C2=O)C[C@@](O)(C(=O)CO)C[C@@H]3O[C@H]1C[C@H](N)[C@H](O)[C@H](C)O1` [doxorubicin], the half-maximal inhibitory concentration (IC50) at 24 h in data set [7] was ~10 µM.

The term Ki denotes the dissociation constant of the complex between target and ligand, obtained from inhibition or displacement. Higher therefore signals lower affinity. For orientation: IC50 means the concentration at which inhibition is half-maximal. One may read the Km as the substrate concentration at which the rate is half of its maximum.

The record behind these values is article PMC2818544 (Bioorganic & medicinal chemistry, 2009).
